Screening results (PubChem BioAssay)
Compounds with a hit are over-represented: about 3.6% of the library has one in this group of screens.
Measles CPE – protection of cells from measles virus. actives 1.5% (n = 140,000). protection (pct of control), % at 4 µM. Measles virus-infected cells, CPE protection, absorbance; in the data active = protection mostly above about 24%, no sharp cut-off; inactive = mostly below about 26%
Yeast lifespan up – yeast lifespan extension | S. cerevisiae growth with nicotinamide, OD615; deaD strain in restrictive glucose medium | inhibition of the nicotinamide effect, % at 10 µM | actives 0.68% (n = 130,000) | AID 775;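 active = inhibition above a set limit, placed 3 SD over the median of all compounds, cut at about 26% in these data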;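 also: 0% = nicotinamide-treated wells and 100% = cells grown without nicotinamide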
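Test system: DeaD-strain S. cerevisiae / Buffer or medium: restrictive glucose medium / Also added: nicotinamide 1.5 mM / Doses: one concentration, 10 µM, DMSO 0.25% / Schedule: 48 h at 30 °C / Signal: OD615 measurement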
RAM inhibit – yeast RAM network inhibition | S. cerevisiae dse1pr::URA3 reporter, 5-FOA growth OD615, 2 d; analog-sensitive cbk1-as2 kinase mutant strain | inhibition, % at 50 µM | actives 1.8% (n = 190,000) | AID 868;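 active = inhibition above a set limit, 3 SD over mean compound inhibition, cut at about 8.4% in these data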;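 also: 0% = DMSO-only wells with no growth and 100% = 10 µM 1-NA-PP1 full growth; inhibition rescues growth on 5-FOA so higher OD means more RAM inhibition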
Yeast growth inh – chemicals that inhibit yeast BB579 growth in restrictive medium (lifespan-shortening candidates); S. cerevisiae BB579 growth, OD615, 48 h; inhibition, % at 10 µM; actives 0.51% (n = 140,000);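 active = inhibition above a set limit, 3 SD over the mean compound inhibition, cut at about 44% in these data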
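System: Saccharomyces cerevisiae DeaD strain BB579, replicative lifespan model yeast | Buffer or medium: Restrictive glucose-based CSMM-D medium | Times: 4 h preincubation and 48 h exposure at 30 °C | Detection: OD615 turbidity measurement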
RAM 5-FOA – RAM network inhibition, efflux-deficient strain; shares compounds with RAM inhibit; S. cerevisiae efflux-deficient reporter strain, 5-FOA growth OD615, 2 days; max inhibition, %; 1,200 tested, under 10 active; AID 1305; call rule not given here;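 also: plate controls were vehicle for no effect and reference inhibitor for full effect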
* hit, by the source's call; / = no result shown.

SMILES	Measles CPE	Yeast lifespan up	RAM inhibit	Yeast growth inh	RAM 5-FOA
Cc1nnc(C)n1/N=C/c1cc(Br)ccc1O	20	22	0	-25	/
COc1ccc(CC(=O)Nc2nc(-c3cc(OC)ccc3OC)cs2)cc1	/	/	7	/	/
CCN(CC)S(=O)(=O)c1cc(C)ccc1SC	4	13	1	-22	/
CCCCCOc1ccc(C(=O)OCC(=O)Nc2cc(C)c(C)cc2[N+](=O)[O-])cc1	8	6	12*	-34	6
COc1ccc(Br)cc1C(=O)Nc1ccccc1-c1ccccc1	12	-16	12*	-13	3
CC(=O)OC1c2ccccc2C(=O)N1c1ccccc1C (configuration not stated)	6	2	0	-24	/
Clc1ccc(-c2csc(N3CCC(c4ccccc4)C3)n2)cc1 (configuration not stated)	2	-8	14*	-36	7
Cc1c(NC(=S)NC(=O)Cc2ccccc2)cccc1C(=O)O	4	1	22*	-22	1
Cc1nn(Cc2ccccc2)c(Cl)c1C(=O)OCc1nnc(-c2ccccc2)o1	11	3	16*	-67	2
Cc1nc2ccccc2nc1OCc1ccc([N+](=O)[O-])cc1	/	/	0	/	/
CCOC(=O)c1c(NC(=O)CSc2nnnn2-c2ccc(OC)cc2)sc(C)c1C	21	-4	12*	42	2
CC(C)N(Cc1cn[nH]c1-c1ccc(-c2ccccc2)cc1)Cc1nccn1C	/	/	0	/	/
CC(O)CNc1ccc(-c2nn(C)c(=O)c3ccccc23)cc1[N+](=O)[O-] (configuration not stated)	/	/	1	/	/
C=CCNc1cnn(-c2ccc(C)cc2)c(=O)c1Sc1ccc(C)cc1	/	/	0	/	/
COc1cc(-c2nnc(-c3ccccc3)o2)cc(OC)c1OC	9	/	23*	6	3
COc1ccc(C(=O)OCC(=O)c2ccc(C3CCCCC3)cc2)cc1	16	1	11*	-25	11
CCCCn1c(SCc2nc3ccccc3s2)nc2ccccc2c1=O	4	6	13*	-38	3
CCOC(=O)CSc1c(-c2ccc(Cl)cc2)[nH]c2ccccc12	20	-2	1	-8	/
CC1=NNC(=O)/C1=C\c1cn(-c2ccccc2)nc1-c1ccc(F)cc1	/	/	2	/	/
CCOC(=O)c1c(NC(=O)Cn2nc(C(=O)O)c3ccccc3c2=O)sc(CC)c1C	/	/	3	/	/
CCCNc1nc(Cl)nc(NC(C)(C)C)n1	/	/	0	/	/
Cc1ccnc2nc(C(=O)OCC(=O)NC(=O)NCc3ccco3)nn12	/	/	3	/	/
Cn1c(=O)c2c(ncn2CC(=O)OCC(=O)Nc2ccccc2Cl)n(C)c1=O	17	-1	1	-34	/
COc1ccc(CSCC(=O)Nc2ccc(S(=O)(=O)N3CCCCCC3)cc2)cc1	10	6	14*	-56	1
O=[N+]([O-])c1cc(S(=O)(=O)N2CCCC2)ccc1O	16	3	0	-20	/
SMILES	Measles CPE	Yeast lifespan up	RAM inhibit	Yeast growth inh	RAM 5-FOA
Cc1ccc(-c2c(C)n([O-])c3c([n+]2=O)CCCCC3)cc1	4	1	0	-32	/
CCn1c(CCNC(=O)c2ccc(Cl)c(Cl)c2)nnc1SCCOc1ccc(OC)cc1	3	-3	16*	-40	1
Cc1ccc(O)c(-c2cc(-c3cccc(Br)c3)n[nH]2)c1	/	/	12*	/	3
O=C(Oc1ccc(Br)cc1C(=S)N1CCCC1)c1ccccc1Cl	9	-7	8	-10	/
COc1ccc(OC)c(-c2csc(NC(=O)CSc3ccccc3)n2)c1	5	1	11*	-26	4
N#Cc1c(N)n(CCOC(=O)c2cccc([N+](=O)[O-])c2)c2nc3ccccc3nc12	5	0	12*	-40	6
CCOC(=O)c1cnc(SC)nc1Nc1cccc(F)c1	0	-10	16*	-20	2
Clc1ccc(-c2csc(Nc3ccccc3)[n+]2Cc2ccco2)c(Cl)c1	/	/	14*	/	2
CCOC(=O)c1ccc(NC(=O)Nc2ccc3c4c(cccc24)C(=O)N3CC)cc1	5	3	18*	-31	4
O=[N+]([O-])c1ccc(N/N=C/c2sc(N3CCOCC3)nc2-c2ccccc2)c(S(=O)(=O)Nc2ccc(Cl)cc2)c1	/	/	12*	/	6
O=C(COC(=O)c1cc(Cl)ccc1[N+](=O)[O-])NCc1ccc(Cl)cc1Cl	5	1	13*	-66	1
